Experimental data published in ChEMBL document CHEMBL1140903, “Reactions of functionalized sulfonamides: application to lowering the lipophilicity of cytosolic phospholipase A2alpha inhibitors” (J Med Chem, 2009).

Columns and labels:
[1] = test system: Blood; test: Inhibition of A23187-induced TBX2 release in Sprague-Dawley rat whole blood; assay type: functional, tissue-based
Method in brief: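 Rat whole blood is stimulated with calcium ionophore A23187, and thromboxane B2 is the read-out (cPLA2α- and COX-1-dependent). IC50 is taken from at least two runs, each run the mean of triplicate assays.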

[2] = target: T1, Cytosolic phospholipase A2 (Homo sapiens, UniProt P47712); test: Inhibition of human cytosolic PLA2alpha by GLU micelle assay
T1 sequence (P47712 whole entry): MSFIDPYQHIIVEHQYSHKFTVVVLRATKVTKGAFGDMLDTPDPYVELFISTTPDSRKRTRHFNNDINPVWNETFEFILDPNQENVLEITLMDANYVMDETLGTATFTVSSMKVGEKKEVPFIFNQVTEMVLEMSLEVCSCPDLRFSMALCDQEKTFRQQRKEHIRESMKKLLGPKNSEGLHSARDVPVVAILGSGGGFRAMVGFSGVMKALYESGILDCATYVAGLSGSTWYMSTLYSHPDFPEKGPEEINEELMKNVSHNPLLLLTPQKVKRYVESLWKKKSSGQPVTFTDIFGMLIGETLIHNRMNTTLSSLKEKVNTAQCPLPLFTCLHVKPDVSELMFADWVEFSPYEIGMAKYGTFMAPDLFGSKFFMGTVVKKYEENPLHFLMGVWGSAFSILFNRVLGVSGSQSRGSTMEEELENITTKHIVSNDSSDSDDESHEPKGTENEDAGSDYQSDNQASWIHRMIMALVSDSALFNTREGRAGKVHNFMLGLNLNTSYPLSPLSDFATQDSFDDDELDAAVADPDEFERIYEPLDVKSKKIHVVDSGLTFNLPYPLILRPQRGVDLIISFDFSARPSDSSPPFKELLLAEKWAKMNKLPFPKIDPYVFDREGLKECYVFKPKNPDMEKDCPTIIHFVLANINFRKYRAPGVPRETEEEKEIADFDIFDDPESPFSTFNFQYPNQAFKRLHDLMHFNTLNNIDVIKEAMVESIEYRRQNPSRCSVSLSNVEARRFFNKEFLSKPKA
Method in brief: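 Purified human cPLA2α with the substrate 7-hydroxycoumarinyl-γ-linolenate (GLU), presented in micelles containing a high concentration of detergent and lipid. IC50 is taken from at least two runs, each run the mean of duplicate assays.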

Row | IC50 [1] [nM] | IC50 [2] [nM] | Compound
1 | 77 | 220 | CC1CCCN1CCS(=O)(=O)NCCc1c(CCOc2ccc(C(=O)O)cc2)c2cc(Cl)ccc2n1C(c1ccccc1)c1ccccc1 (stereo not drawn)
2 | 1300 | 350 | O=C(O)c1ccc(OCCc2c(CCNS(=O)(=O)CCN3CCC(O)CC3)n(C(c3ccccc3)c3ccccc3)c3ccc(Cl)cc23)cc1
3 | 75 | 190 | O=C(O)c1ccc(OCCc2c(CCNS(=O)(=O)CSc3ccccc3)n(C(c3ccccc3)c3ccccc3)c3ccc(Cl)cc23)cc1
4 | 28 |  | O=C(O)c1ccc(CCCc2c(CCNS(=O)(=O)Cc3ccccc3CO)n(C(c3ccccc3)c3ccccc3)c3ccc(Cl)cc23)cc1
5 | 5000 | 750 | O=C(O)c1ccc(OCCc2c(CCNS(=O)(=O)CCN3CCNC3=S)n(C(c3ccccc3)c3ccccc3)c3ccc(Cl)cc23)cc1
6 | 1200 | 270 | CC(=O)N1C(C)CN(CCS(=O)(=O)NCCc2c(CCOc3ccc(C(=O)O)cc3)c3cc(Cl)ccc3n2C(c2ccccc2)c2ccccc2)CC1C (stereo not drawn)
7 | 200 | 350 | CC1CCCN(CCS(=O)(=O)NCCc2c(CCOc3ccc(C(=O)O)cc3)c3cc(Cl)ccc3n2C(c2ccccc2)c2ccccc2)C1 (stereo not drawn)
8 | 50 | 200 | O=Cc1ccccc1CS(=O)(=O)NCCc1c(CCCc2ccc(C(=O)O)cc2)c2cc(Cl)ccc2n1C(c1ccccc1)c1ccccc1
9 | 210 | 290 | O=C(O)c1ccc(OCCc2c(CCNS(=O)(=O)CCN3CCN(c4ccccn4)CC3)n(C(c3ccccc3)c3ccccc3)c3ccc(Cl)cc23)cc1
10 | 200 | 100 | COc1ccccc1S(=O)(=O)NCCc1c(CCCc2ccc(C(=O)O)cc2)c2cc(Cl)ccc2n1C(c1ccccc1)c1ccccc1
11 | 240 | 330 | COc1ccc(OC)c(SCS(=O)(=O)NCCc2c(CCOc3ccc(C(=O)O)cc3)c3cc(Cl)ccc3n2C(c2ccccc2)c2ccccc2)c1
12 | 80 | 20 | CN1CCN(Cc2ccccc2CS(=O)(=O)NCCc2c(CCCc3ccc(C(=O)O)cc3)c3cc(Cl)ccc3n2C(c2ccccc2)c2ccccc2)CC1
13 | 37 | 30 | CCN(CC)Cc1ccccc1CS(=O)(=O)NCCc1c(CCCc2ccc(C(=O)O)cc2)c2cc(Cl)ccc2n1C(c1ccccc1)c1ccccc1
14 | 80 | 300 | O=C(O)c1ccc(OCCc2c(CCNS(=O)(=O)CSc3ccc(Cl)cc3Cl)n(C(c3ccccc3)c3ccccc3)c3ccc(Cl)cc23)cc1
15 | 34 | 6 | CC(=O)N1CCN(Cc2ccccc2CS(=O)(=O)NCCc2c(CCCc3ccc(C(=O)O)cc3)c3cc(Cl)ccc3n2C(c2ccccc2)c2ccccc2)CC1
16 | 1500 | 410 | O=C(O)c1ccc(OCCc2c(CCNS(=O)(=O)CCn3cncn3)n(C(c3ccccc3)c3ccccc3)c3ccc(Cl)cc23)cc1
17 | 90 | 150 | O=C(O)c1ccc(OCCc2c(CCNS(=O)(=O)CSc3ccccc3Cl)n(C(c3ccccc3)c3ccccc3)c3ccc(Cl)cc23)cc1
18 | 200 | 500 | O=C(O)c1ccc(OCCc2c(CCNS(=O)(=O)CCn3ccnn3)n(C(c3ccccc3)c3ccccc3)c3ccc(Cl)cc23)cc1
19 | 110 |  | O=C(O)c1ccc(OCCc2c(CCNS(=O)(=O)Cc3ccc(Cl)c(Cl)c3)n(C(c3ccccc3)c3ccccc3)c3ccc(Cl)cc23)cc1 [ECOPLADIB]
20 | 200 | 510 | Cc1ccn(CCS(=O)(=O)NCCc2c(CCOc3ccc(C(=O)O)cc3)c3cc(Cl)ccc3n2C(c2ccccc2)c2ccccc2)n1
21 | 240 |  | CC(=O)N1CCN(CCS(=O)(=O)NCCc2c(CCOc3ccc(C(=O)O)cc3)c3cc(Cl)ccc3n2C(c2ccccc2)c2ccccc2)CC1
22 | 280 | 760 | Cc1cnn(CCS(=O)(=O)NCCc2c(CCOc3ccc(C(=O)O)cc3)c3cc(Cl)ccc3n2C(c2ccccc2)c2ccccc2)c1
23 | 140 | 200 | O=C(O)c1ccc(OCCc2c(CCNS(=O)(=O)CSc3cc(Cl)cc(Cl)c3)n(C(c3ccccc3)c3ccccc3)c3ccc(Cl)cc23)cc1
24 | 340 | 450 | C[C@@H]1COC[C@H](C)N1CCS(=O)(=O)NCCc1c(CCOc2ccc(C(=O)O)cc2)c2cc(Cl)ccc2n1C(c1ccccc1)c1ccccc1
25 | > 1250 |  | CN(C)C1CCN(CCS(=O)(=O)NCCc2c(CCOc3ccc(C(=O)O)cc3)c3cc(Cl)ccc3n2C(c2ccccc2)c2ccccc2)C1 (stereo not drawn)

Row | IC50 [1] [nM] | IC50 [2] [nM] | Compound
26 | 310 | 700 | O=C(O)c1ccc(OCCc2c(CCNS(=O)(=O)CCN3CCC(O)C3)n(C(c3ccccc3)c3ccccc3)c3ccc(Cl)cc23)cc1 (stereo not drawn)
27 | 70 | 170 | O=C(O)c1ccc(OCCc2c(CCNS(=O)(=O)CSc3ccc(F)c(Cl)c3)n(C(c3ccccc3)c3ccccc3)c3ccc(Cl)cc23)cc1
28 | 480 |  | CC1C(=O)NCCN1CCS(=O)(=O)NCCc1c(CCOc2ccc(C(=O)O)cc2)c2cc(Cl)ccc2n1C(c1ccccc1)c1ccccc1 (stereo not drawn)
29 | 320 |  | O=C(O)c1ccc(OCCc2c(CCNS(=O)(=O)CCN3CCSC3)n(C(c3ccccc3)c3ccccc3)c3ccc(Cl)cc23)cc1
30 | 50 |  | CC1CCCC(C)N1CCS(=O)(=O)NCCc1c(CCCc2ccc(C(=O)O)cc2)c2cc(Cl)ccc2n1C(c1ccccc1)c1ccccc1 (stereo not drawn)
31 | 30 | 10 | Cc1cccc(C)c1CS(=O)(=O)NCCc1c(CCCc2ccc(C(=O)O)cc2)c2cc(Cl)ccc2n1C(c1ccccc1)c1ccccc1
32 | 20 |  | O=C(O)c1ccc(CCCc2c(CCNS(=O)(=O)Cc3ccccc3CN3CCOCC3)n(C(c3ccccc3)c3ccccc3)c3ccc(Cl)cc23)cc1
33 | 80 | 150 | Cc1ccccc1SCS(=O)(=O)NCCc1c(CCOc2ccc(C(=O)O)cc2)c2cc(Cl)ccc2n1C(c1ccccc1)c1ccccc1
34 | > 10000 |  | CC1CN(CCS(=O)(=O)NCCc2c(CCOc3ccc(C(=O)O)cc3)c3cc(Cl)ccc3n2C(c2ccccc2)c2ccccc2)CC(C)N1 (stereo not drawn)
35 | 330 | 250 | COC[C@@H]1CCCN1CCS(=O)(=O)NCCc1c(CCOc2ccc(C(=O)O)cc2)c2cc(Cl)ccc2n1C(c1ccccc1)c1ccccc1
36 | 110 | 300 | Cc1cc(C)n(CCS(=O)(=O)NCCc2c(CCCc3ccc(C(=O)O)cc3)c3cc(Cl)ccc3n2C(c2ccccc2)c2ccccc2)n1
37 | 170 | 13 | O=C(O)c1ccc(CCCc2c(CCNS(=O)(=O)Cc3ccccc3CN3CCNCC3)n(C(c3ccccc3)c3ccccc3)c3ccc(Cl)cc23)cc1
38 | 120 |  | O=C(O)c1ccc(OCCc2c(CCNS(=O)(=O)Cc3ccccc3)n(C(c3ccccc3)c3ccccc3)c3ccc(Cl)cc23)cc1
39 | 540 |  | O=C(O)c1ccc(OCCc2c(CCNS(=O)(=O)CCn3cccn3)n(C(c3ccccc3)c3ccccc3)c3ccc(Cl)cc23)cc1
40 | 330 | 350 | O=C(O)c1ccc(OCCc2c(CCNS(=O)(=O)CCN3CCCC3)n(C(c3ccccc3)c3ccccc3)c3ccc(Cl)cc23)cc1
41 | 530 | 390 | O=C(O)c1ccc(OCCc2c(CCNS(=O)(=O)CCN3CCOCC3)n(C(c3ccccc3)c3ccccc3)c3ccc(Cl)cc23)cc1
42 | 160 | 600 | O=C(O)c1ccc(OCCc2c(CCNS(=O)(=O)CSc3c(Cl)cccc3Cl)n(C(c3ccccc3)c3ccccc3)c3ccc(Cl)cc23)cc1
43 | 300 | 330 | Cc1cccc(C)c1SCS(=O)(=O)NCCc1c(CCOc2ccc(C(=O)O)cc2)c2cc(Cl)ccc2n1C(c1ccccc1)c1ccccc1
44 | 400 | 250 | O=C(O)c1ccc(OCCc2c(CCNS(=O)(=O)CCN3CC4CC3CO4)n(C(c3ccccc3)c3ccccc3)c3ccc(Cl)cc23)cc1 (stereo not drawn)
45 | 200 | 220 | CC1CCN(CCS(=O)(=O)NCCc2c(CCOc3ccc(C(=O)O)cc3)c3cc(Cl)ccc3n2C(c2ccccc2)c2ccccc2)CC1
46 | 140 | 360 | O=C(O)c1ccc(OCCc2c(CCNS(=O)(=O)CCN3CCCCC3)n(C(c3ccccc3)c3ccccc3)c3ccc(Cl)cc23)cc1
47 | 5800 |  | O=C(O)c1ccc(OCCc2c(CCNS(=O)(=O)CCn3ccnc3)n(C(c3ccccc3)c3ccccc3)c3ccc(Cl)cc23)cc1
48 | 630 | 500 | O=C(O)c1ccc(OCCc2c(CCNS(=O)(=O)CCc3ccccc3)n(C(c3ccccc3)c3ccccc3)c3ccc(Cl)cc23)cc1
49 | 25 | 26 | Cc1ccccc1CS(=O)(=O)NCCc1c(CCCc2ccc(C(=O)O)cc2)c2cc(Cl)ccc2n1C(c1ccccc1)c1ccccc1
50 | 100 | 250 | C[C@@H]1CCC[C@H](C)N1CCS(=O)(=O)NCCc1c(CCOc2ccc(C(=O)O)cc2)c2cc(Cl)ccc2n1C(c1ccccc1)c1ccccc1
